Among all 320,000 compounds or so, about 200 (0.062%) were called active.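 How the source made its calls: active means activation above that plate's cutoff, the mean activation of tested compounds plus 3 SD (cut at about 6.6% in these data, passing the limit was not always enough); inactive means the rest.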 Only a selection was taken, and actives are over-represented in it overall.

Sequence of Oxytocin receptor (Homo sapiens) (P30559 whole entry, looked up): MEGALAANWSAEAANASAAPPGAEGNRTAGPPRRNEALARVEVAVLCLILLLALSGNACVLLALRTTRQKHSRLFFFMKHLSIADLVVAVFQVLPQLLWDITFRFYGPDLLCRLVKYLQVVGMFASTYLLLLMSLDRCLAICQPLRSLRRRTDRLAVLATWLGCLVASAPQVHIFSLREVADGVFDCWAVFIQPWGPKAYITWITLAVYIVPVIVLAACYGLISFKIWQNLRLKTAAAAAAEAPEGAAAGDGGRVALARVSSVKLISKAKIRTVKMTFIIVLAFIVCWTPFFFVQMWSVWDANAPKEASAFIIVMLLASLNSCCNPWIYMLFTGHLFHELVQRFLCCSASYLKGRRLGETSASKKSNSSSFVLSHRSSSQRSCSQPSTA

This assay has as its target Oxytocin receptor (Homo sapiens) (UniProt P30559). In words: enhancers of oxytocin-evoked OXTR calcium signal – fluorescence, CHO-OTR cells, Fluo-8 calcium, primary screen (AID 2445).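 Further: 100% uses oxytocin at 75 nM as the full agonist control.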 The following applies: Fluo-8 calcium fluorescence, potentiator mode, at 3 µM, stronger effect = higher value, 0% = oxytocin EC15, 100% = EC100. The gist of the method:
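System: human OTR in CHO cells; Also added: sub-maximal oxytocin, roughly EC15; Timing: compound 6 min at room temperature before oxytocin, 100 s read; Technique: Fluo-8 intracellular calcium fluorescence, ex 470-495, em 515-575 nm; Controls: oxytocin EC15 low and EC100 high; Replication: singlicate.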
With `CCS(=O)(=O)n1nc(-c2ccccc2)nc1SCc1ccccc1`, the activation was 0.8% (inactive).
In the case of `CS(=O)(=O)N(Cc1nc2sc3c(c2c(=O)[nH]1)CCCC3)C1CCCCC1`, the activation is -9.15% (inactive).
Take `COc1ccc(N(C(=O)c2snc(C(N)=O)c2N)C(C(=O)NC2CCCC2)c2ccc(C)o2)c(OC)c1` (configuration not stated): the activation is -3.04% (inactive).
Under `Cc1nc2cc(NCc3cccs3)ccc2n1C` stands -14.8% (inactive); under `COc1ccccc1CSc1ncc(-c2ccc([N+](=O)[O-])cc2)[nH]1`, -15.7% (inactive).
In the case of `CCC(=O)N1CCN=C1SCc1ccc(F)cc1` it was -4.47% (inactive).
Under `COc1ccccc1CNS(=O)(=O)CC12CCC(CC1=O)C2(C)C` (configuration not stated) stands -12.6% (inactive); under `O=C(Nc1nc(-c2ccco2)c(-c2ccco2)s1)c1ccco1`, -4.21% (inactive).
`CC1CCCCC12NC(=O)N(CC(=O)Nc1ccc(S(=O)(=O)Nc3ncccn3)cc1)C2=O` (configuration not stated): the activation is 1.55% (inactive).
On to `CCOC(=O)C1=C(N)N2C(=O)C(C)SC2=C(C(=O)OCC)C1c1cc(OC)c(OC)c(OC)c1` (configuration not stated), for which the activation was 3.06% (inactive).
In the case of `Cc1ccc(N2C(=O)SC(N(CC(=O)O)c3ccc(C)cc3)C2=O)cc1` (configuration not stated) it was -15.1% (inactive); in that of `CC(=O)N/C(=N/c1nc(C)cc(C)n1)Nc1ccc(F)cc1F`, 2.96% (inactive).
Under `Cc1ccccc1Cn1c2ccccc2c2cnn(CC(=O)NCc3ccco3)c(=O)c21` stands 1.81% (inactive); under `COc1cccc(-n2c(=O)c3c(C)c(C(=O)N(C)C)sc3n(CC(=O)NCCc3ccc(OC)c(OC)c3)c2=O)c1`, -15.7% (inactive); under `CN1C(=O)[C@H]2[C@@H](C3CC3)N3C(=O)CN(Cc4ccccc4)C(=O)[C@@]3(C)[C@H]2C1=O`, -2.37% (inactive).
Under `CCO[C@H]1OC(C(=O)Nc2ccccc2)=C[C@@H](C2CC2)[C@@H]1CCCO` stands -3.89% (inactive).
As for `CSc1nnnn1-c1c(C)cc(C)cc1C`, the activation is -1.91% (inactive).
In the case of `CCc1ccc(C(=O)NC(=S)Nc2ccccc2N2CCOCC2)cc1` it was -6.63% (inactive).
Under `C=CCNC(=O)c1ccc2c3n(nc2c1)-c1ccc(C)cc1CO3` stands -15.6% (inactive); under `NC(=O)C1CC(=O)N(c2ccc(OCC(=O)NCc3ccccc3)cc2)C1` (configuration not stated), 2.9% (inactive).
Under `CCOC(=O)C1=C(C)OC(N)=C(C#N)C1c1cncc(-c2ccc(F)cc2)c1` (configuration not stated) stands -4.76% (inactive); under `CN(C(=O)c1cccc(NC(=O)Cc2ccc([N+](=O)[O-])cc2)c1)C1CCC1`, -0.31% (inactive); under `O=C(Cn1cc(C(F)(F)F)ccc1=O)Nc1ccc2c(c1)OCCO2`, 2.63% (inactive).
On to `Cc1cc(C)cc(NC(=O)CN2C(=O)c3ccccc3C2=O)c1`, for which the activation was -3.2% (inactive).
Under `COCCCNC(=O)CSc1nc2ccc(N3CCOCC3)cc2c(=O)n1CCc1ccccc1` stands -1.26% (inactive).
Regarding `C=CCNC(=O)COC(=O)CNC(=O)c1cc(Cl)cc([N+](=O)[O-])c1`, the activation is 6.81% (inactive).
In the case of `C[C@H](NC(=O)c1nc[nH]c1C(=O)N[C@@H](C)C(=O)OC(C)(C)C)C(=O)OC(C)(C)C` it was -3.66% (inactive).
In the case of `O=C(NC1CCCCCCC1)c1cccs1` it was -9.53% (inactive).
Under `Cc1ccc2c(c1)C(O)(CC(=O)c1cccc(-n3cccc3)c1)C(=O)N2` (configuration not stated) stands -5.12% (inactive); under `O=C(NC(=S)Nc1ccccc1N1CCCCC1)c1ccc(F)cc1`, 25.2% (active); under `O=C(NCC(c1ccco1)N1CCc2ccccc21)c1cccc(F)c1` (configuration not stated), -9.25% (inactive).
For `CC(C)Cn1c(CN(Cc2ccccc2)Cc2ccccc2)nc2c1c(=O)n(C)c(=O)n2C`, the activation is -4.31% (inactive).
Under `COc1cc(/C=C2\SC(=O)NC2=O)ccc1OCc1ccc(Cl)nc1` stands -15.2% (inactive).
Under `N#Cc1c(NC(=O)C2CCCO2)sc2c1CCCCC2` (configuration not stated) stands -9.34% (inactive); under `C/C(=N\NC(=O)c1ccc(C)cc1)C1C(=O)c2ccccc2C1=O`, -16.2% (inactive); under `O=C(Nc1ccc(F)cc1)C1CCN(C(=O)c2ccc([N+](=O)[O-])cc2)CC1`, -7.48% (inactive).
Under `Cc1ccc(N/N=C2\COC(C)(C)CC2=O)cc1` stands -4.26% (inactive); under `CCS(=O)(=O)c1ccc2c(c1)N(S(=O)(=O)c1ccccc1)CC(C(=O)O)O2` (configuration not stated), -11.9% (inactive); under `Cc1ccccc1CCN(CC(=O)NC1CCCCC1)C(=O)c1csnn1`, -12.1% (inactive).
As for `CCOc1cc(C2/C(=C(/O)c3ccc(S(=O)(=O)N4CCCCC4)cc3)C(=O)C(=O)N2CCOC)ccc1O` (configuration not stated), the activation was -8.45% (inactive).
Under `Cc1ccc(-c2nnc(-n3nnc4ccccc43)c3ccccc23)cc1` stands -11.2% (inactive).
Under `Cc1c(C)c2c(OCC(=O)N[C@@H](C(=O)O)c3ccccc3)cc3c(c2oc1=O)CCC(C)(C)O3` stands 0.86% (inactive); under `CCc1c(SCCC(=O)O)nc2ccccc2c1C`, 2.81% (inactive); under `CNc1nnc(-c2ccco2)s1`, 11.7% (active).
In the case of `Cn1c(=O)c2sccc2n(Cc2ccc(Br)cc2)c1=O` it was -7.63% (inactive); in that of `CC(C)CCn1c(CN(C)Cc2ccccc2)nc2c1c(=O)n(C)c(=O)n2C`, -2.79% (inactive); in that of `CC(=O)c1ccc(OCC(O)CN2CCN(S(=O)(=O)c3cccc(Br)c3)CC2)cc1` (configuration not stated), -10.6% (inactive).
Consider `COC(=O)C1=C[C@@H](C(=O)OC)[C@@H]2C3=C(C(=O)[C@]2(C)NC(=O)c2ccccc2)[C@H](C)n2c(=O)n(C)c(=O)n2[C@@H]3C1`, for which the activation is -11.9% (inactive).
Under `O=C(COc1ncnc2c(Cl)cc(Cl)cc12)N1CCN(S(=O)(=O)c2ccccc2)CC1` stands -0.15% (inactive); under `COc1ccc(CNc2cc(C)cc(C)c2)cc1OC`, -5.89% (inactive); under `CCC(C)N(C(=O)COC(=O)C1C(C(=O)OC)=C(C)NC(C)=C1C(=O)OC)C1CCS(=O)(=O)C1` (configuration not stated), -7.92% (inactive).
Turning to `CC1(C)CC(=O)C=C(c2ccc3ncccc3c2)C1`, the activation was -1.73% (inactive).
`OC(c1ccc(Cl)cc1)C(CN1CCOCC1)c1ccccc1` (configuration not stated): the activation was -9.47% (inactive).
As for `Cc1cccn2c(=O)nc(SCC(=O)NCc3ccccc3Cl)nc12`, the activation is -9.43% (inactive).
Under `Cc1ccc(S(=O)(=O)N(C)c2ccc(OCC(=O)OCc3ccc(C#N)cc3)cc2)cc1` stands -6.02% (inactive); under `Cc1cc(C)cc(NC(=O)CSc2ccccc2)c1`, 12.9% (active).
Under `NS(=O)(=O)c1cc(C(=O)OCC(=O)NNC(=O)c2ccccc2)ccc1Cl` stands -5.64% (inactive); under `C=CCOC(=O)C1=C[C@@H](c2ccc3c(c2)OCO3)C[C@@H](OCCCCO)O1`, -0.78% (inactive); under `Cc1noc(/C=C/c2ccco2)c1S(=O)(=O)N1CCC(C(=O)Nc2ccc(Cl)cn2)CC1`, -2.32% (inactive).
As for `COc1ccc(C[C@H]2CN3C(=NC[C@H]3C)N2CCNC(=O)CCC2CCCCC2)cc1`, the activation is 3.05% (inactive).
In the case of `CCCCn1c(N)c(N2CCOCC2)c(=O)n(CC(=O)NCCc2ccccc2)c1=O` it was 14.8% (active).
In the case of `CCCc1cc(=O)oc2cc(OCC(=O)Nc3ccc(CN4CCOCC4)cc3)c(Cl)cc12` it was 2.03% (inactive).
In the case of `Cc1ccccc1-c1cc(C(=O)NCc2cccs2)n(CC2CC(c3cccnc3)=NO2)n1` (configuration not stated) it was -4.56% (inactive); in that of `O=C1CC(c2c(F)cccc2Cl)C(n2cncn2)C(O)=C1C1NCCc2ccccc21` (configuration not stated), 2.91% (inactive).
Take `O=C(COC(=O)c1cc(=O)[nH]c2ccccc12)Nc1nc(-c2cccc(Br)c2)cs1`: the activation is 2.69% (inactive).
Under `COc1ccccc1C(=O)NC(=S)Nc1ccccc1N1CCCCC1` stands -5.57% (inactive); under `COc1cc(OC)cc(C(=O)N[C@H](C(=O)NNC(=O)c2ccc(Br)cc2)C(C)C)c1`, 0.41% (inactive).
Under `Cc1ccc(-n2ncc3c2CC(C)(C)CC3NC(=O)CCc2cnn(C)c2)cc1` (configuration not stated) stands -3.78% (inactive); under `c1ccc(-c2cn3c(n2)CCc2ccc4cccnc4c2-3)cc1`, 0.09% (inactive).
With `O=C(CN(Cc1ccccc1)C(=O)CCC(=O)Nc1ccccn1)NCCc1ccccc1`, the activation was -8.23% (inactive).
In the case of `O=C(COC(=O)c1ccc(F)cc1F)Nc1ncccn1` it was -2.64% (inactive); in that of `Cc1cc(NC(=O)CSc2nc(=O)cc(N)n2-c2ccc(F)cc2)no1`, 0.45% (inactive); in that of `CC(Oc1ccc(F)cc1)C(=O)Nc1ccccc1C(=O)NC1CC1` (configuration not stated), 2.5% (inactive).
With `CC(CNC(=O)c1ccc(N)cc1)NC(=O)c1ccc(N)cc1` (configuration not stated), the activation is -7.37% (inactive).
In the case of `O=C(O)CCCCOn1ccnc1` it was 3.24% (inactive).
Under `CCc1nn(CCCC(=O)NCc2ccc(C)cc2)c(=O)c2cc3occc3n12` stands -17.3% (inactive).
In the case of `COc1cccc(NC(=O)CSc2nnc(Cc3ccc(OC)c(OC)c3)o2)c1` it was -7.75% (inactive).
In the case of `O=C(COC(=O)c1cc(S(=O)(=O)N2CCOCC2)ccc1Cl)NCCc1ccccc1`, the activation is -5.23% (inactive).
In the case of `O=C(COC(=O)CCc1nc2ccccc2c(=O)[nH]1)Nc1ccc(N2CCOCC2)cc1` it was -2.47% (inactive).
`Cc1cccc(NC(=O)Cn2c(=O)n(Cc3ccccc3)c(=O)c3c(C)c(C)sc32)c1`: the activation was -5.82% (inactive).
Under `Cc1cc(C)c2c(c1)c(C)cc1nnc(SCC(=O)NCc3ccco3)n12` stands -0.06% (inactive).
In the case of `O=C(Nc1ccc2c(c1)OCO2)C1CC(c2c(F)cccc2Cl)=NO1` (configuration not stated) it was -1.98% (inactive); in that of `COc1cc(NC(=O)COC(=O)c2ccc([N+](=O)[O-])s2)cc(OC)c1OC`, -5.07% (inactive); in that of `CCCCCCSc1ccc([C@@H]2[C@@H]3C(=O)N(CC)C(=O)[C@@H]3[C@]3(C(=O)OC)CCCCN23)cc1OC`, -12.2% (inactive).
Under `CC(C)CN(C(=O)CSc1ncnc2sccc12)C1CCS(=O)(=O)C1` (configuration not stated) stands -5.65% (inactive); under `Cc1cccc(N=C2SC(C)CN2C(=O)CN2C(=O)NC3(CCCC3)C2=O)c1` (configuration not stated), -10% (inactive); under `Cc1cc(C)cc(N(CCC#N)C(=O)CN2C(=O)NC3(CCCC3)C2=O)c1`, -5.16% (inactive).
Take `Cc1cccc(N2CCN(C(=O)CN(C)S(=O)(=O)c3ccc4c(c3)CCC(=O)N4)CC2)c1C`: the activation was -9.67% (inactive).
In the case of `CCOc1ccc(-c2c(C)n([O-])c3c([n+]2=O)CCCC3)cc1` it was -2.39% (inactive); in that of `CN(C)c1cc(N)c2ccccc2n1` (tested in a mixture with another compound), -14.8% (inactive); in that of `Cc1ccc(CNS(=O)(=O)c2ccc3c(c2)N(C)CCO3)cc1`, -5.63% (inactive).
Turning to `O=C(NCc1ccccc1)C1CCN(C(=O)Cc2ccccc2)CC1`, the activation was -0.95% (inactive).

Values taken from PubChem BioAssay AID2445 (The Scripps Research Institute Molecular Screening Center, 2010).
